Screening results (PubChem)
Most compounds without a hit are left out; they make up all but 1.7% or so of the library.
HNF4A DNA FP – change in binding of human HNF4 alpha to DNA | P41235 | HNF4a-FITC DNA binding, fluorescence polarization, 1 h | activity change, % at 10 µM | hit rate 0.3% among 360,000; in the data active = activity change above about 30%, passing the limit was not always enough
TPT1 inh – C. albicans TPT1 enzyme inhibition; recombinant caTPT1, FP RNA substrate dephosphorylation; inhibition, % at 5 µM; hit rate 0.81% among 300,000;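 active = inhibition above the mean of all tested compounds plus 3 SD, set per screening campaign, cut at about 24% in these data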;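 also: plate controls were DMSO alone for no effect and ferristatin control at 100 nM for full effect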
NR1D1 modulator – modulators of human Rev-erb alpha DNA binding; P20393; Rev-erbα–FITC-DNA binding, fluorescence polarization, 90 min; activity, % at 10 µM; hit rate 0.79% among 370,000; AID 1259318;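 active = activity above about 14%, limit read from the data; passing the limit was not always enough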;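 also: 0% = DMSO wells with 35 nM protein and 100% = DMSO wells with 750 nM protein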
Target sequence (P20393 whole entry, looked up): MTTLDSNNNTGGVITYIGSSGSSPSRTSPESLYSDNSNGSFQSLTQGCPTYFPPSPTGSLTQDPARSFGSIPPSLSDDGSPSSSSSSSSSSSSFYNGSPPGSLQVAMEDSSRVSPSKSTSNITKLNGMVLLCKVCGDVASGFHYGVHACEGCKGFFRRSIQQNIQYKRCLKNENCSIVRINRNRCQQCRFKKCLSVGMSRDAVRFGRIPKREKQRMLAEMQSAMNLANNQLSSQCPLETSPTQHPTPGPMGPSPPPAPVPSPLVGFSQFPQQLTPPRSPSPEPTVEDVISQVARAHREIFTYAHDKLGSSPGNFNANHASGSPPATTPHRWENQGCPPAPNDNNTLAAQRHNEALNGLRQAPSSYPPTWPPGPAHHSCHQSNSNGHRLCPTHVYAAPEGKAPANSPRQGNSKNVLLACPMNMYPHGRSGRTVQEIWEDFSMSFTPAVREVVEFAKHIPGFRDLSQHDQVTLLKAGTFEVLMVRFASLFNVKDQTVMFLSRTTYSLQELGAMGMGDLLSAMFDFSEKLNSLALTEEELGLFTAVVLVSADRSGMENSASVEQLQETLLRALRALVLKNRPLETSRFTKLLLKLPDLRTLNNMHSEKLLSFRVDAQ
CSN deneddyl inh – blocks human CSN-mediated cullin deneddylation | Q92905 | Purified CSN, SCF-Nedd8-OG deneddylation, fluorescence polarization | inhibition, % at 12.5 µM | hit rate 0.38% among 360,000 | AID 651999;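 active = pattern-corrected inhibition above about 35%, with an unprinted fluorescence ratio check between 0.5 and 1.5, limit read from the data, passing the limit was not always enough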;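 also: 0% = enzyme with substrate and 100% = substrate without enzyme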
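test system = HEK293T-derived human Csn5 enzyme | amount = 0.24 nM Csn5 enzyme, final concentration | medium = Tris/NaCl/DTT buffer, pH 7.5 | schedule = 90 min reaction at room temperature | signal = FP | evaluation = inhibition of Csn5 cleavage, % | compound dosing = single dose of 12.5 µM compound with 0.25% DMSO | probe or stimulus = 10 nM SCFSkp2-Nedd8OG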
Rev-erbA confirm – Rev-erb alpha (human) modulation, hit confirmation; shares compounds with NR1D1 modulator; Rev-erb alpha FITC-DNA binding, fluorescence polarization, 90 min; activation, % at 25 µM; hit rate 61% among 3,000;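 active = activation at or above a set limit, or at least 3 SD above the negative control mean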;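 also: 0% = 35 nM protein with DMSO and 100% = 750 nM protein high control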
RORg counter – RORgamma DNA-binding activity, dose-response counter-screen | shares compounds with NR1D1 modulator | IC50, µM | hit rate 8% among 910 | purified RORgamma protein-FITC-DNA binding, fluorescence polarization;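 active = Compounds whose fitted half-maximal concentration for disrupting protein-DNA binding is below 10 micromolar; the record names Rev-erb in its text, so the target is in doubt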
The depositor's hits bear a star; i = inactive; x = not tested or not shown.

SMILES | HNF4A DNA FP | TPT1 inh | NR1D1 modulator | CSN deneddyl inh | Rev-erbA confirm | others
COC(=O)Nc1sc2c(c1C(=O)NCc1ccco1)CCCC2 | 1 | 1 | 3 | 6 | x
CC(C)CSC1=NSC2=NC(=O)/C(=C\c3ccccc3)C(=N)N12 | -1 | 5 | -2 | -6 | x
O=C1OC2(CCCCC2)OC(=O)C1=CNc1ccc2c(c1)OCO2 | 2 | -4 | 1 | 7 | x
CCOC(=O)c1c(C)nc2c3ccccc3ccn12 | 1 | 5 | 0 | 1 | x
CSc1ccc(-c2ccc3c(c2)c(Sc2ccccc2)c(-c2ccccc2)n3C)cc1 | -1 | x | 17* | 1 | 25*
Cc1cc(NCCCOC(C)C)n2c(nc3ccccc32)c1C#N | 9 | 3 | 44* | 52* | 16
COc1ccc(-c2cc(C(F)(F)F)n3ncc(C(=O)NCC4CCCO4)c3n2)cc1OC (centres undefined) | 12 | 1 | 28* | -4 | 31*
COc1ccc(C2CC(c3ccc(Cl)c(Cl)c3)Nc3nc(N)nn32)cc1 (centres undefined) | -1 | -1 | 31* | 0 | 17*
Cn1c(/C(C#N)=C(\O)c2ccc(Cl)s2)nc2ccccc21 | 1 | -1 | 50* | 2 | 12
C/C(N)=C(/C#N)C(=O)CSc1nc2ccccc2c(=O)n1-c1ccc(C)c(Cl)c1 | 5 | 2 | 78* | 2 | 31* | RORg counter=i
O=C(c1cc2cc(Br)ccc2[nH]1)N1CCc2ccccc21 | 3 | x | 49* | -1 | 54* | RORg counter=>40
COC(=O)[C@H](Cc1ccccc1)N1CC=CS1(=O)=O | x | x | 10 | x | x
CCN(CC)C(=O)CSc1nnc(-c2ccc(C(C)(C)C)cc2)n1Cc1ccco1 | x | x | -5 | x | x
O=c1ccc(-c2ccc(S(=O)(=O)N3CCN(c4cccc(Cl)c4)CC3)o2)n[nH]1 | 5 | 5 | 76* | 2 | 86* | RORg counter=i
Cc1ccc(Cl)cc1N1CCN(Cc2nc3c(c(=O)[nH]c(=O)n3C)n2Cc2ccccc2F)CC1 | 2 | -2 | 29* | 5 | 19*
NS(=O)(=O)c1ccc(CCNC(=O)c2cc(-c3ccc(Br)cc3)nc3ccccc23)cc1 | 1 | 4 | 17 | 4 | x
CCCN(CCC)S(=O)(=O)c1ccc(C(=O)Nc2nc(-c3ccccc3)c(C(=O)OCC)s2)cc1 | -1 | -2 | 33* | -4 | 12
CCN(CC(=O)NCc1ccc(Cl)cc1)C(=O)c1ccc2cc(OC)ccc2c1 | -1 | -1 | 105* | -1 | 102* | RORg counter=>40
CC(=O)c1sc(NC(=O)CCCOc2ccc(Cl)cc2)nc1C | 24 | 4 | 15* | 5 | 12
COCCNC(=O)CSc1cc(-c2ccccc2)c2ccc(OC)cc2n1 | 2 | 2 | 3 | 0 | x
O=C(NN1CCOCC1)c1cc(-c2ccc(Br)s2)nc2ccccc12 | 4 | -1 | 32* | 9 | 7
O=C1COc2ccc(C(=O)COC(=O)c3ccccc3[N+](=O)[O-])cc2N1 | 8 | 3 | 5 | 15 | x
O=S1(=O)N[C@@H](Cc2ccccc2)COc2cccc(N3CCCC3)c21 | x | x | 0 | x | x
CCOC(=O)c1sc(=NC(=O)c2ccccc2)n(C)c1C | -8 | 1 | 5 | -6 | x
COc1ccc(-n2c(CSc3ccc(Cl)cc3)n[nH]c2=S)cc1 | x | x | 3 | x | x
SMILES | HNF4A DNA FP | TPT1 inh | NR1D1 modulator | CSN deneddyl inh | Rev-erbA confirm | others
CN1CC(O)([C@H](Cc2ccccc2)NC(=O)OC(C)(C)C)OCC1C(=O)NCc1cccc2ccccc12 (some centres undefined) | x | x | 8 | x | x
CCOc1nc(-c2ccccc2)ccc1-c1noc(-c2ccncc2)n1 | 2 | -3 | 29* | 5 | 24*
Cc1cc(C)n2nc(-c3ccc(Cl)cc3)cc2n1 | 0 | 0 | 65* | 0 | 52* | RORg counter=>40
CCCCOCC1CN(CCCC)S(=O)(=O)c2c(Oc3ccc(OC)cc3)cccc2O1 (centres undefined) | x | x | 5 | x | x
O=C(Cn1nnc(N2CCCCC2)n1)NN=Cc1ccccc1O | x | x | -3 | x | x
Clc1ccc(-n2c(Cc3cccs3)nnc2SC/C=C/c2ccccc2)cc1 | x | x | -1 | x | x
COc1ccc2nc(SCc3cccnc3)c(C#N)cc2c1 | 3 | 0 | 86* | -3 | 56* | RORg counter=i
CC(=O)c1cnc2cc(-c3ccc(Cl)cc3)nn2c1C | 3 | -1 | 28* | 2 | 10
Clc1ccc(C2=NCCN2)cc1 | -8 | 3 | 4 | 0 | x
Cc1ccc(N=Nc2c(=O)[nH]n3c(C)cc(C)nc23)cc1 | 3 | 8 | 17* | -2 | 4
CC(=O)Nc1ccc(S(=O)(=O)N2CCN(C(=O)C3COc4ccccc4O3)CC2)cc1 (centres undefined) | 3 | -1 | 5 | 4 | x
COc1ccc(-c2cc3nc(C)cc(C)n3n2)cc1 | -2 | -3 | -14 | 3 | x
COc1cc2oc(=O)cc(-c3ccc(-c4ccc(CO)cc4)cc3)c2c(OC)c1OC | 1 | x | 30* | 5 | 28* | RORg counter=>40
O=c1[nH]c(SCCOc2ccccc2)nc2ccccc12 | 2 | 3 | 46* | -3 | 25*
Cc1ccc(-c2nn(C)c(=O)c3ccccc23)cc1S(=O)(=O)N1CCCC1 | 0 | -1 | 26* | -3 | 36* | RORg counter=>40
CCN(CC)C(=O)[C@H]1C[C@@H]2[C@H](C[C@@H](c3ccccc3)[C@H]1C)N(c1ccc(F)cc1)C(=O)N2CCCOc1ccccc1 | x | x | -5 | x | x
CCOCCCNCC(=O)Nc1ccc(OC(F)(F)F)cc1 | 1 | 0 | -2 | 2 | x
CCO[C@@H](Cc1ccc(OCCc2ccc(OS(C)(=O)=O)cc2)cc1)C(=O)O | x | x | -4 | x | x
CCOC(=O)C1=CCN(S(=O)(=O)c2cccc(Cl)c2)C1c1cccc(C)c1 (centres undefined) | 2 | x | 18* | -2 | 4
Cc1c(C(=O)Nc2ccc(Cl)cc2)c2ccccn2c1C(=O)c1ccccc1 | 5 | 1 | 43* | 2 | 18*
CCOC(=O)c1cnc2c(cnn2C)c1NCc1ccc(OC)cc1 | 2 | 1 | 28* | -2 | 22*
C/C(=N\NC(=O)COc1cccc(C)c1)c1ccc2ccccc2c1O | 2 | x | 217* | -1 | 165* | RORg counter=>40
O=C(COc1ncnc2c(Cl)cc(Cl)cc12)NCCC1=CCCCC1 | 0 | 4 | 22* | 3 | 16
COC(=O)[C@H]1[C@@H](O)[C@@]2(O)c3c(OC)cc(OC)cc3O[C@@]2(c2ccc(OC)cc2)[C@@H]1c1ccc(F)cc1 | x | x | 1 | x | x
CCCC(=O)O[C@]1(C(=O)CO)CCC2[C@@H]3CCC4=CC(=O)CC[C@]4(C)C3[C@@H](O)C[C@@]21C (some centres undefined) | x | x | -2 | x | x
Cc1cc(-c2ccccc2)nc2oc3c(c12)NC(=O)CN(c1ccccc1)C3=O | 2 | -1 | 23* | 1 | 35* | RORg counter=1.1*
